Test results: ChEMBL document CHEMBL4043132, “3-O-Substituted-3',4',5'-trimethoxyflavonols: Synthesis and cell-based evaluation as anti-prostate cancer agents” (Bioorg Med Chem, 2017)
Values belong to the compound of their own block, whether it stands above or below them.

How the values were obtained:
Assay type in all cases: functional, cell-based
PC-3 = assay: Antiproliferative activity against human PC3 cells after 3 days by WST-1 assay; details: PC-3, 72 h
Procedure, shortened: (§1)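 Cells from ATCC; PC-3 and LNCaP grown in RPMI-1640 and DU145 in EMEM, each with 10% FBS and 1% penicillin/streptomycin, 37 °C, 5% CO2. Seeded 3,200 cells/well and exposed for 3 days to at least five doses, with DMSO as vehicle control. WST-1 reagent added for 3 h at 37 °C, absorbance read at 430 nm. IC50 taken from a linear inhibition plot; mean ± SD of three independent experiments.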

DU-145 = assay: Antiproliferative activity against human DU145 cells after 3 days by WST-1 assay; details: DU-145, 72 h; procedure, shortened: as §1
LNCaP = assay: Antiproliferative activity against human LNCAP cells after 3 days by WST-1 assay; details: 72 h; procedure, shortened: as §1

Structure (SMILES): CCCCCOc1c(-c2cc(OC)c(OC)c(OC)c2)oc2ccccc2c1=O
IC50 (PC-3): 22.2 µM | IC50 (DU-145): > 50 µM | IC50 (LNCaP): 15.4 µM

Structure (SMILES): CCCC(C)Oc1c(-c2cc(OC)c(OC)c(OC)c2)oc2ccccc2c1=O (stereo not given)
IC50 (PC-3): 49.3 µM | IC50 (DU-145): > 50 µM | IC50 (LNCaP): 15.1 µM

Structure (SMILES): CCCN(CCC)CCCOc1c(-c2cc(OC)c(OC)c(OC)c2)oc2ccccc2c1=O
IC50 (PC-3): 16.8 µM | IC50 (DU-145): > 50 µM | IC50 (LNCaP): 17.9 µM

Structure (SMILES): O=c1c(O)c(-c2ccc(O)c(O)c2)oc2cc(O)cc(O)c12 [QUERCETIN]
IC50 (PC-3): > 100 µM | IC50 (DU-145): > 100 µM

Structure (SMILES): CCCCCCCOc1c(-c2cc(OC)c(OC)c(OC)c2)oc2ccccc2c1=O
IC50 (PC-3): > 50 µM | IC50 (DU-145): > 50 µM | IC50 (LNCaP): > 50 µM

Structure (SMILES): CCC(C)Oc1c(-c2cc(OC)c(OC)c(OC)c2)oc2ccccc2c1=O (stereo not given)
IC50 (PC-3): 38.6 µM | IC50 (DU-145): > 50 µM | IC50 (LNCaP): 9.3 µM

Structure (SMILES): O=c1c(O)c(-c2ccc(O)c(O)c2)oc2cc(O)ccc12 [FISETIN]
IC50 (PC-3): > 50 µM | IC50 (DU-145): > 50 µM | IC50 (LNCaP): 34.1 µM

Structure (SMILES): CCN(CC)CCCOc1c(-c2cc(OC)c(OC)c(OC)c2)oc2ccccc2c1=O
IC50 (PC-3): 13.6 µM | IC50 (DU-145): > 50 µM | IC50 (LNCaP): 37.6 µM

Structure (SMILES): CCCCCCOc1c(-c2cc(OC)c(OC)c(OC)c2)oc2ccccc2c1=O
IC50 (PC-3): 29.2 µM | IC50 (DU-145): > 50 µM | IC50 (LNCaP): 19.6 µM

Structure (SMILES): CCN(CC)CCCCOc1c(-c2cc(OC)c(OC)c(OC)c2)oc2ccccc2c1=O
IC50 (PC-3): 13.7 µM | IC50 (DU-145): 13.3 µM | IC50 (LNCaP): 13.5 µM

Structure (SMILES): CCCCOc1c(-c2cc(OC)c(OC)c(OC)c2)oc2ccccc2c1=O
IC50 (PC-3): 12.8 µM | IC50 (DU-145): > 50 µM | IC50 (LNCaP): 8.9 µM

Structure (SMILES): COc1cc(-c2oc3ccccc3c(=O)c2OC)cc(OC)c1OC
IC50 (PC-3): 19.1 µM | IC50 (DU-145): > 50 µM | IC50 (LNCaP): 24.7 µM

Structure (SMILES): COc1cc(-c2oc3ccccc3c(=O)c2OC(C)C)cc(OC)c1OC
IC50 (PC-3): 21.2 µM | IC50 (DU-145): > 50 µM | IC50 (LNCaP): 8.8 µM

Now those with a lower IC50 (PC-3), led by results:

IC50 (PC-3): 6.6 µM | IC50 (DU-145): 33.4 µM | IC50 (LNCaP): 10 µM
Structure (SMILES): CCN(CC)CCCCCOc1c(-c2cc(OC)c(OC)c(OC)c2)oc2ccccc2c1=O

IC50 (PC-3): 5.3 µM | IC50 (DU-145): 15.3 µM | IC50 (LNCaP): 7.8 µM
Structure (SMILES): CCCCN(CCCC)CCCCOc1c(-c2cc(OC)c(OC)c(OC)c2)oc2ccccc2c1=O

IC50 (PC-3): 2.6 µM | IC50 (DU-145): 24.2 µM | IC50 (LNCaP): 7.6 µM
Structure (SMILES): CCCN(CCC)CCCCCOc1c(-c2cc(OC)c(OC)c(OC)c2)oc2ccccc2c1=O

IC50 (PC-3): 11.8 µM | IC50 (DU-145): 2.8 µM | IC50 (LNCaP): 5.7 µM
Structure (SMILES): CCCOc1c(-c2cc(OC)c(OC)c(OC)c2)oc2ccccc2c1=O

IC50 (PC-3): 9.6 µM | IC50 (DU-145): 11.7 µM | IC50 (LNCaP): 7.9 µM
Structure (SMILES): CCCCCN(CCCCC)CCCCCOc1c(-c2cc(OC)c(OC)c(OC)c2)oc2ccccc2c1=O

IC50 (PC-3): 6.8 µM | IC50 (DU-145): > 50 µM | IC50 (LNCaP): 7.8 µM
Structure (SMILES): CCCCN(CCCC)CCCCCOc1c(-c2cc(OC)c(OC)c(OC)c2)oc2ccccc2c1=O

IC50 (PC-3): 7.9 µM | IC50 (DU-145): 12.5 µM | IC50 (LNCaP): 9.7 µM
Structure (SMILES): CCCCCN(CCCCC)CCCCOc1c(-c2cc(OC)c(OC)c(OC)c2)oc2ccccc2c1=O

IC50 (PC-3): 7.1 µM | IC50 (DU-145): 15.7 µM | IC50 (LNCaP): 9 µM
Structure (SMILES): CCCCN(CCCC)CCCOc1c(-c2cc(OC)c(OC)c(OC)c2)oc2ccccc2c1=O

IC50 (PC-3): 11.6 µM | IC50 (DU-145): 35.8 µM | IC50 (LNCaP): 16.8 µM
Structure (SMILES): CCCN(CCC)CCCCOc1c(-c2cc(OC)c(OC)c(OC)c2)oc2ccccc2c1=O
